MT stabilizer – microtubule stabilizers in HeLa cells, primary screen, imaging, high-content imaging | HeLa tubulin immunostaining HCS, 24 h; share of cells brighter than vehicle mean+2SD | hit rate 0.83% among 200,000 | % tubulin-high responders, % at 10 µM | AID 2205, 2009;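 active = plate Z-score above 3 for both tubulin-high and condensed-nucleus cell shares, with cell loss under 80%, at 10 µM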;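 note: anti alpha tubulin signal scored within the nucleus-defined area of each cell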
BaF3 parental – parental Ba/F3 cell viability inhibition, counter-screen for JAK2V617F inhibitor project, murine pro-B, CellTiter-Glo luminescence. inhibition, % at 5.6 µM. AID 1486, 2009. hit rate 1.1% among 220,000. CellTiter-Glo ATP luminescence;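 active = inhibition above a per-campaign cutoff, the mean inhibition of all tested compounds plus 3 SD, cut at about 27% in these data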;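 note: 0% = DMSO wells and 100% = JAK Inhibitor I control wells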
b-catenin transl – modulators of beta-catenin nuclear translocation, primary screen, imaging, HeLa cells, immunofluorescence, high-content | hit rate 0.3% among 190,000 | nuclear translocation activity, % at 5 µM | AID 1665, 2009;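 active = nuclear translocation activity above 50% at 5 µM, with a well cell count of 50 or more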;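 note: per-cell ratio of nuclear to cytoplasmic median beta-catenin stain intensity; plate controls were DMSO negative control for no effect and GSK-3 inhibitor IX positive control for full effect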
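Test system: human HeLa cells, endogenous beta-catenin. Times: 24 h compound exposure, 37°C. Measured by: beta-catenin immunofluorescence imaging with DAPI.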
APP 5UTR inh – inhibitors of APP translation via 5'UTR reporter, primary screen, APP 5'UTR luciferase, SH-SY5Y cells. hit rate 0.82% among 190,000. SH-SY5Y APP 5'UTR-luciferase reporter, luminescence. inhibition, % at 2 µM;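 active = inhibition above a set limit, derived from the sample mean plus 3 SD, cut at about 45% in these data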
Ba/F3 V617F tox – reduced viability of JAK2V617F-dependent Ba/F3 cells, primary screen, JAK2V617F inhibitor project, cell-based, Ba/F3 EpoR-JAK2V617F, luminescence | inhibition, % at 5.6 µM | ATP luminescence | hit rate 1.1% among 220,000 | AID 1446, 2008;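 active = inhibition above the campaign mean plus 3 SD over all tested compounds, cut at about 24% in these data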;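 note: cytokine-independent growth of Ba/F3 cells driven by EpoR plus mutant JAK2; 0% = DMSO-treated cells and 100% = JAK inhibitor I control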
IEC-6 cytotox – cytotoxicity in IEC-6 intestinal epithelial cells, primary screen, cytotoxicity control for KLF5 inhibitor project, cell-based, luminescence; hit rate 0.78% among 290,000; IEC-6 cytotoxicity, luminescence viability; inhibition, % at 5 µM; AID 1825, 2009; in the data active = inhibition above about 22%;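 note: 0% = plate median of test compound wells and 100% = cytotoxic reference compound wells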
Starred values were filed as active, the others as inactive; x = no result shown. Most compounds without a hit are left out; they make up all but 2.2% or so of the library.

SMILES | MT stabilizer | BaF3 parental | b-catenin transl | APP 5UTR inh | Ba/F3 V617F tox | IEC-6 cytotox
N#C/C(=C\c1ccc([N+](=O)[O-])o1)c1nc2ccccc2[nH]1 | 15 | 1 | 29 | 97* | -4 | 4
CN(C(=O)Cn1c(=O)oc2cc(S(=O)(=O)N3CCCC3)ccc21)C1CCCCC1 | x | x | x | x | x | 10
CCOC(=O)C1=C(C)N=c2s/c(=C\c3cccn3C)c(=O)n2C1c1cccc(OC)c1OC (stereo not given) | 4 | 96* | x | -9 | -5 | -2
O=C(C1COc2ccccc2O1)N1CCN(S(=O)(=O)c2ccccc2)CC1 (stereo not given) | x | x | x | x | x | -10
Oc1[nH]c2ccccc2c1N=NC(=S)N1CCOCC1 | x | 59* | 2 | x | 54* | 48*
COc1ccccc1NC(=O)CN(c1ccc([N+](=O)[O-])cc1)S(=O)(=O)c1ccccc1 | 2 | 7 | 1 | 2 | 3 | 0
CC(C)C/C(O)=C/c1nc2cc(Cl)ccc2oc1=O | 6 | 3 | 0 | 9 | 7 | 1
O=C(NCc1cccnc1)c1ccc([N+](=O)[O-])cc1 | 2 | 6 | 1 | -2 | 1 | -3
CCOc1ccc(S(=O)(=O)n2cnc3ccccc32)cc1 | x | x | x | x | x | -2
Cn1ncc(N=Cc2ccccc2)c1C(=O)Nc1cccc(Cl)c1 | 34* | -1 | 49 | -4 | -2 | 4
COc1cccc(CNC(=O)CNS(=O)(=O)c2ccc(Br)s2)c1 | x | x | x | x | x | 0
COc1ccc(S(=O)(=O)Cc2ccc(C(=O)NCc3ccccc3)o2)cc1 | x | x | x | x | x | 2
COc1ccc(S(=O)(=O)N2CCCOC2CNC(=O)C(=O)NCc2ccncc2)cc1 (stereo not given) | x | x | x | x | x | -1
O=C(COc1ccc(Br)cc1)NCCNC(=O)c1ccncc1 | x | x | x | x | x | 10
CSc1ccc(NC(=O)N2CC=C(n3c(=O)[nH]c4ccccc43)CC2)cc1 | 31* | 2 | -2 | -7 | -1 | 3
COc1ccccc1NC(=O)CSc1nnc(C2CCCCC2)n1C | 3 | 3 | -3 | -1 | 2 | 10
COc1cc(CN2CCN(C(=O)CC(C)C)CC2)c([N+](=O)[O-])cc1OC | x | x | x | x | x | 7
N#Cc1c(NC(=O)c2ccccc2)sc2c1CCCCC2 | 4 | 2 | 1 | -198 | -3 | 2
CCOC(=O)c1csc(N)n1 | 3 | 7 | 2 | -16 | 2 | 0
Cc1ccc(-n2c(N)cc(=O)nc2SCC(=O)N2CCN(c3ccccc3)CC2)cc1C | x | x | x | x | x | -3
N#CC(C#N)=C1C=CC=CN1/C(=C\c1ccco1)C(=O)c1ccc(Cl)cc1 | 4 | 2 | 1 | 96* | 1 | 9
COc1nc(OC)nc(Oc2ccc(Cl)cc2[N+](=O)[O-])n1 | 3 | -5 | -3 | 5 | -7 | 0
CN(C)S(=O)(=O)c1ccc(C(=O)OCCCN=C2NS(=O)(=O)c3ccccc32)cc1 | 3 | 3 | x | 45* | -1 | 2
CC(=O)c1ccc(OCCCC(=O)NCCc2ccccc2)cc1 | x | x | x | x | x | 2
Cc1ccccc1S(=O)c1ccccc1C(=O)O (stereo not given) | x | -2 | 2 | x | -2 | 3
SMILES | MT stabilizer | BaF3 parental | b-catenin transl | APP 5UTR inh | Ba/F3 V617F tox | IEC-6 cytotox
Cc1ccc(Nc2c(-c3ccccn3)nc3cc(C)ccn23)cc1 | 8 | 0 | x | 60* | 1 | 11
CC1(C)COCN1S(=O)(=O)c1ccc(C(=O)Nc2nnc(-c3ccc(Cl)s3)o2)cc1 | 2 | 3 | 4 | 44 | -4 | 6
CC(=O)c1ccc(OC(C)C)c(CC(C(N)=O)C(N)=O)c1 | 1 | 5 | -2 | 46* | 1 | -3
CC#CC[N+](C)(C)CCCCCCCCCCCC | 8 | 81* | 10 | -13 | 101* | 24*
CC1(C)NC(=O)N(CCCCOc2ccc(Cl)cc2C=O)C1=O | 3 | 76* | -1 | 10 | 71* | 10
Cc1cc(Cl)ccc1NNC(=O)CCc1ccccc1 | x | -1 | -3 | x | 6 | 5
COc1cccc(Cn2c(NCc3ccccn3)nc3c2c(=O)n(C)c(=O)n3C)c1 | 3 | 1 | x | -20 | 1 | 2
COc1ccc(N=C2S/C(=C\c3ccc(C)o3)C(=O)N2CC(C)C)cc1 | 2 | 3 | x | 89* | 2 | 2
OC[C@H]1O[C@@H](n2cnc3c(NC4CCCC4)ncnc32)[C@H](O)[C@@H]1O | 2 | 5 | x | -10 | -3 | -2
CCSc1ccccc1-c1nc(-c2ccncc2)no1 | x | x | x | x | x | 2
CCCN(Cc1nnc(-c2ccccc2Cl)o1)C(=O)c1cccc(S(=O)(=O)N2CCOCC2)c1 | x | x | x | x | x | 8
O=C(c1ccc(Cl)cc1)c1cc([N+](=O)[O-])ccc1N1CCOCC1 | 10 | 74* | 48 | 93* | 72* | 4
O=C(Nc1ccccc1-c1nc2ccccc2o1)c1ccc2c(c1)OCCO2 | 15* | 0 | x | 0 | 1 | 1
CCc1nn(CC(=O)N2CCCCCC2)c(=O)c2cc3ccccc3n12 | x | x | x | x | x | -6
CC(=O)c1ccc(OCC(C)C)c(CC(C(N)=O)C(N)=O)c1 | 2 | 6 | -1 | -4 | 0 | -6
O=C1NC(=Nc2ccccc2)S/C1=C\c1cccn1-c1ccccc1 | 21* | 2 | 10 | -5 | -3 | 2
COC(=O)c1ccc(-c2nc3ccc(C)cc3o2)cc1 | 52* | 4 | 0 | -25 | 1 | -5
CCn1c2ccccc2c2cc(NC(=O)c3ccc(Br)o3)ccc21 | 2 | 0 | x | x | -5 | 4
CC(C)(C)c1ccc(Cn2cnc(-c3ccc([N+](=O)[O-])cc3)c2)cc1 | 3 | 39* | -2 | -60 | -3 | -2
CC(=O)N1c2ccccc2N(Cc2ccc(C)cc2C)C(=O)C1(C)C | 19* | x | x | 23 | x | x
O=C(CSCc1cccc(Br)c1)N=Nc1c(O)[nH]c2ccccc12 | 2 | 0 | -1 | 8 | -2 | -5
COc1ccccc1CN1CC(C(=O)N(Cc2cnn(C)c2)C(C)C)CCC1=O (stereo not given) | x | x | x | x | x | 3
COc1ccc(Nc2nc(N3CCCCC3)c3ccccc3n2)cc1 | 2 | 35* | 1 | -8 | 7 | 5
COCC(=O)N1CCC(Oc2ccc(C(=O)N(C)C3CCCCC3)cc2)CC1 | x | x | x | x | x | 6
COc1ccc(C2NN=C(c3c[nH]c4ccccc34)C2O)cc1 (stereo not given) | x | x | x | x | x | 1
O=C1CCN(S(=O)(=O)c2ccccc2)CCN1CCOCc1ccc(F)cc1 | x | x | 70* | x | x | x
